Each structure is given as a SMILES string.

In the experiment the test system is Rattus norvegicus. In words: Compound was evaluated for its antiallergic activity in rat passive cutaneous anaphylaxis (PCA) test by the intravenous administration. The class given is functional. Put shortly:
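Male Sprague–Dawley rats (250–300 g) sensitized intradermally on shaved backs with six twofold dilutions (typically 1:4–1:128) of rat anti-ovalbumin serum in 0.9% saline. After 72 h, compound given iv to groups of six just before iv challenge with 1% ovalbumin plus pontamine sky-blue. Killed at 20 min and wheal diameters measured. Inhibition computed against vehicle controls; ED50 from log-dose regression with 95% confidence limits.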
For `O=C1c2ccccc2S(=O)(=O)c2[nH]nnc21`, the ED50 was found to be 6.14 mg/kg.

In the case of `Cc1ccc2sc3nnnc-3c(O)c2c1`, the 50% effective dose (ED50) was determined as 11.4 mg/kg.

Take `Cc1ccc2sc3nnnc-3c(O)c2c1C`: the ED50 turned out to be 3.18 mg/kg.

Compound `Oc1c2nnnc-2sc2ccccc12` returned an ED50 of 1.43 mg/kg.

`Cc1ccc2c(c1)C(=O)c1[nH]nnc1S2(=O)=O`: the ED50 is 5.88 mg/kg.

The compound `O=c1c2ccccc2[s+]([O-])c2[nH]nnc12` (stereo not given) returned an ED50 of 1.23 mg/kg.

`Cc1cc2c(cc1C)S(=O)(=O)c1nn[nH]c1C2=O` had an ED50 of 0.6 mg/kg.

Compound `Cc1ccc2c(c1C)C(=O)c1[nH]nnc1S2(=O)=O` came in with an ED50 above 1 mg/kg.

`Cc1cc2sc3nnnc-3c(O)c2cc1C` returned an ED50 of 0.43 mg/kg.

Regarding `COc1ccc2sc3nnnc-3c(O)c2c1`, it took a dose of 1.59 mg/kg to reach the 50% effect level (ED50).
